ChEMBL document CHEMBL1122828, “Resolution and absolute configuration of the potent dopamine agonist N,N-diethyl-N'-[(3 alpha, 4a alpha, 10a beta)-1,2,3,4,4a,5,10,10a- -octahydro-6-hydroxy-1-propyl-3-benzo[g]quinolinyl]sulfamide” (J Med Chem, 1985)

Columns and labels:
[1] = target: T1, Adrenergic receptor alpha-1 (Rattus norvegicus, UniProt P15823+P23944+P43140); experiment: In vitro inhibitory activity was evaluated against,[3H]WB 4101 whole rat brain alpha 1-adrenoceptor
T1 sequence (P15823 whole entry): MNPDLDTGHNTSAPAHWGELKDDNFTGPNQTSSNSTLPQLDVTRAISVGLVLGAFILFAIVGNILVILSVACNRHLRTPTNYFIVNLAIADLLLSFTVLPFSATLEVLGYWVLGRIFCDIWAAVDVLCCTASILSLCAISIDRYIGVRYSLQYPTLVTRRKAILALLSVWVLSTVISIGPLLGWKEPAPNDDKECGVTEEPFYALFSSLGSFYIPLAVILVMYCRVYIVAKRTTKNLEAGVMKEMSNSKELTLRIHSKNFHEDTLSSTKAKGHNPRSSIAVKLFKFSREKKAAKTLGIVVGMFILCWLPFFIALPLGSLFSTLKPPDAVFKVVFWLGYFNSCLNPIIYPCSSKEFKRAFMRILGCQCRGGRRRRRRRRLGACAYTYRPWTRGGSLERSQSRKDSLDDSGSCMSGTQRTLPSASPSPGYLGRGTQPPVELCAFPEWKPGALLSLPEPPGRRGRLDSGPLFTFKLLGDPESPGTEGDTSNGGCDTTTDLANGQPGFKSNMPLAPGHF
T1 sequence (P23944 whole entry): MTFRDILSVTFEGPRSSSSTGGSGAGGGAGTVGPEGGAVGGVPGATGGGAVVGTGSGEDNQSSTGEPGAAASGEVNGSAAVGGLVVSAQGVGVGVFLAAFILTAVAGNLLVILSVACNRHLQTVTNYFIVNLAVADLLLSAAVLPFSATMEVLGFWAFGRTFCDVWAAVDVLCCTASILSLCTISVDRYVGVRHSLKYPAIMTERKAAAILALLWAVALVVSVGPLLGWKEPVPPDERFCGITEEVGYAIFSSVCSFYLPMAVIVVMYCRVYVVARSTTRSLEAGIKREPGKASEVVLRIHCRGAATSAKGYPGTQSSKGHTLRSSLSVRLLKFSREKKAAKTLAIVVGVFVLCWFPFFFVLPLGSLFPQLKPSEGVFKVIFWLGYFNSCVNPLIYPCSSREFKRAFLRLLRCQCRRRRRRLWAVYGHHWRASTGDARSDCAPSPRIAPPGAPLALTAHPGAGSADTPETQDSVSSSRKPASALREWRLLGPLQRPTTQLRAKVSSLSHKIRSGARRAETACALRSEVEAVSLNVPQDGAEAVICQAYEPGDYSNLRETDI
T1 sequence (P43140 whole entry): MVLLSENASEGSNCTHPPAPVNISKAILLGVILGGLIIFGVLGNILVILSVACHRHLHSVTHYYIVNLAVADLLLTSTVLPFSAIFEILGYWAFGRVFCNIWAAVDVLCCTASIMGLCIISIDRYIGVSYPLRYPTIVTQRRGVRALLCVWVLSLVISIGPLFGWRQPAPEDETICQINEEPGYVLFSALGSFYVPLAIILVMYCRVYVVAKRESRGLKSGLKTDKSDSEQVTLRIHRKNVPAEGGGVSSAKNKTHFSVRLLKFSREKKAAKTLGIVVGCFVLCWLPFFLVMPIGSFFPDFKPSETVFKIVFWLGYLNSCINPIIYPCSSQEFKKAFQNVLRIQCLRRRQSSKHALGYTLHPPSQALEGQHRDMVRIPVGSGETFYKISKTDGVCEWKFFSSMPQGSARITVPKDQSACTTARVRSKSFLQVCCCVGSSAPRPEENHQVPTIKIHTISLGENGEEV
Summary of the method: (§1)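 Radioligand displacement used brain homogenates. Four to six test concentrations were each incubated in triplicate. IC50 in nM came from weighted regression analysis.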

[2] = target: T2, Adrenergic receptor alpha-2 (Rattus norvegicus, UniProt P22086+P19328+P22909); experiment: In vitro inhibitory activity was evaluated against,[3H]clonidine (Clon) rat brain minus cerebellum Alpha-2 adrenergic receptor; format: tissue-based; summary of the method: as §1
T2 sequence (P22086 whole entry): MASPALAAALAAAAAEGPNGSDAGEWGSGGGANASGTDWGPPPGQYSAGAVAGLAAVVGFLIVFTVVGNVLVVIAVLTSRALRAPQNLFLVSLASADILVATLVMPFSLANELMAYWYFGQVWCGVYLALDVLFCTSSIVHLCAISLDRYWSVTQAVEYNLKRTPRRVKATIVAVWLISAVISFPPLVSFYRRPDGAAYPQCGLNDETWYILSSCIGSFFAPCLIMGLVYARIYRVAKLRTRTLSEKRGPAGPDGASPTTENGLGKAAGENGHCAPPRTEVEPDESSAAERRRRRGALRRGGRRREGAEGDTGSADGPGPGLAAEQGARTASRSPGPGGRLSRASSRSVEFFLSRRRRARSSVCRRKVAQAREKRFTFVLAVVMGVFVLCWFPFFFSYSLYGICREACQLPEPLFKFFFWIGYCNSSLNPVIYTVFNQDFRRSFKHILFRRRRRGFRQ
T2 sequence (P19328 whole entry): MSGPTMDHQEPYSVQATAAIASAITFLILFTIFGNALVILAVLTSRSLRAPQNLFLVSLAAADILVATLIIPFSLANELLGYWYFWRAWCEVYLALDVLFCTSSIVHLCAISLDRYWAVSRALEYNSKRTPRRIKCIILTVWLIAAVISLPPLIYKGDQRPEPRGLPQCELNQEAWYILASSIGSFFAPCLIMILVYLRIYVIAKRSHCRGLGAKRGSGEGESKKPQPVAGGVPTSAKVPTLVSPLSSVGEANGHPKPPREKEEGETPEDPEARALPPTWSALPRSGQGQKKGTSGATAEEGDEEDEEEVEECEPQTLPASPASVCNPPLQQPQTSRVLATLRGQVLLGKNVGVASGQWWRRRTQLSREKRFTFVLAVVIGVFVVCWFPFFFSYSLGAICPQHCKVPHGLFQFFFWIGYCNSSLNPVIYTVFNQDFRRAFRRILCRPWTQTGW
T2 sequence (P22909 whole entry): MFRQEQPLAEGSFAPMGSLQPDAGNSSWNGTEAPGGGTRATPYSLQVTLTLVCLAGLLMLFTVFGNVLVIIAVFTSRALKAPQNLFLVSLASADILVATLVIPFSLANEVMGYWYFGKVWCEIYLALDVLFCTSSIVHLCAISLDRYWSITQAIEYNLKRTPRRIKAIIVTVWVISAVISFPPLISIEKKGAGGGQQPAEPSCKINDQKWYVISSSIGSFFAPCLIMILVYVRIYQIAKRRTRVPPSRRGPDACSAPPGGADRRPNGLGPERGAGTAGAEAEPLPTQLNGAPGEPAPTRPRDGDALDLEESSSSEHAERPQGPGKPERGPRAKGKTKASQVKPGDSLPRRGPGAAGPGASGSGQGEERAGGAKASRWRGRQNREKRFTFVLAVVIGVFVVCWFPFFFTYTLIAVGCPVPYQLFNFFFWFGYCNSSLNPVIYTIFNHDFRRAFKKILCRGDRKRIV

Dopamine receptor [3] = target: T3, Dopamine receptor (Bos taurus, UniProt Q95136+P20288); experiment: In vitro inhibitory activity was evaluated against,[3H]dopamine (DA),calf caudate dopamine receptor; format: protein assay; summary of the method: as §1
Dopamine receptor [4] = target: T3, Dopamine receptor; experiment: In vitro inhibitory activity was evaluated against,[3H]spiperone calf caudate (SPC) dopamine receptor; format: protein assay; summary of the method: as §1
Rattus norvegicus [5] = experiment: Compound was evaluated for the in vivo inhibition of basal prolactin for a time 4 hr after injection in male rats; format: functional
Summary of the method: (§2)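 Adult male SIV 50 rats were housed singly from the day before, with light from 4 a.m. to 6 p.m. They got a single sc injection and were decapitated 4 h later. Trunk blood was taken and serum pooled from 3 rats per group, with 1–3 groups per dose. Prolactin was measured by double-antibody RIA against NIH rat Prl RP-1. The dose giving a 50% fall in serum prolactin was estimated graphically.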

Dopamine receptor [6] = target: T3, Dopamine receptor; experiment: In vitro inhibitory activity was evaluated against [3H]dopamine (DA) calf caudate dopamine receptor; format: protein assay; summary of the method: as §1
Dopamine receptor [7] = target: T3, Dopamine receptor; experiment: In vitro inhibitory activity was evaluated against [3H]spiperone calf caudate (SPC) dopamine receptor; format: protein assay; summary of the method: as §1
Rattus norvegicus [8] = experiment: Compound was evaluated for the in vivo inhibition of basal prolactin secretion for a time 4 hr after injection in male rats; format: functional; conditions: read-out: ID50 (the source's name); summary of the method: as §2
Rattus norvegicus [9] = experiment: Compound was evaluated for the in vivo inhibition of basal prolactin secretion for a time 30 min after injection in male rats; format: functional; conditions: 0.5 h, read-out: ID50 (the source's name)
Rattus norvegicus [10] = experiment: Compound was evaluated for the in vivo inhibition of basal prolactin secretion for a time 60 min after injection in male rats; format: functional; conditions: 1 h, read-out: ID50 (the source's name)
[11] = target: Serotonin (5-HT) receptor; experiment: In vitro inhibitory activity was evaluated against,[3H]serotonin (5-HT) whole rat brain serotonin receptor
[12] = target: Serotonin (5-HT) receptor; experiment: In vitro inhibitory activity was evaluated against,[3H]spiperone rat frontal cortex (SPFC) serotonin receptor; format: tissue-based

Row | Structure (SMILES) | IC50 [1] | IC50 [2] | IC50 (Dopamine receptor [3]) | IC50 (Dopamine receptor [4]) | IC50 (Dopamine receptor [6]) | IC50 (Dopamine receptor [7]) | ID50 (Rattus norvegicus [5]) | ED50 (Rattus norvegicus [8]) | ED50 (Rattus norvegicus [9]) | ED50 (Rattus norvegicus [10]) | IC50 [11] | IC50 [12] | ED50 (Rattus norvegicus [5]; Rattus norvegicus, 4 h, read-out: ID50 (the source's name))
1 | CN1CCc2cccc3c2[C@H]1Cc1ccc(O)c(O)c1-3 [APOMORPHINE] | 7.75 µM | – | – | – | – | – | – | > 10 mg/kg | 0.058 mg/kg | 0.081 mg/kg | > 10 µM | 4.5 µM | –
2 | CCN(CC)S(=O)(=O)N[C@H]1C[C@@H]2c3cccc4[nH]cc(c34)C[C@H]2N(C)C1 [ETISULERGINE] | 3.3 µM | 0.48 µM | 0.12 µM | 0.025 µM | – | – | – | – | – | – | > 5 µM | 0.026 µM | 0.0014 mg/kg

Continued, in another order:

Row | IC50 [1] | IC50 [2] | IC50 (Dopamine receptor [3]) | IC50 (Dopamine receptor [4]) | IC50 (Dopamine receptor [6]) | IC50 (Dopamine receptor [7]) | Structure (SMILES) | ID50 (Rattus norvegicus [5]) | ED50 (Rattus norvegicus [8]) | ED50 (Rattus norvegicus [9]) | ED50 (Rattus norvegicus [10]) | IC50 [11] | IC50 [12] | ED50 (Rattus norvegicus [5]; Rattus norvegicus, 4 h, read-out: ID50 (the source's name))
3 | 7.8 µM | 5.6 µM | 0.19 µM | 0.048 µM | – | – | CCCN1CC(NS(=O)(=O)N(CC)CC)CC2Cc3c(O)cccc3CC21 (racemic) [QUINAGOLIDE] | 0.005 mg/kg | – | – | – | – | – | –
4 | > 10 µM | > 10 µM | – | – | > 100 µM | > 10 µM | CCCN1CC(NS(=O)(=O)N(CC)CC)CC2Cc3c(O)cccc3CC21 (stereo in doubt; (+)1) [QUINAGOLIDE] | – | > 3 mg/kg | – | – | – | – | –
5 | 6 µM | 7.4 µM | 0.075 µM | 0.019 µM | – | – | CCCN1CC(NS(=O)(=O)N(CC)CC)CC2Cc3c(O)cccc3CC21 (stereo in doubt; -1) [QUINAGOLIDE] | 0.0018 mg/kg | – | – | – | – | – | –
